Source: ChEMBL document CHEMBL1137764, “Design, synthesis, antibacterial activity and physicochemical parameters of novel N-4-piperazinyl derivatives of norfloxacin” (Bioorg Med Chem, 2009)
In brackets after ≈: the same amount, converted by molar mass.

Assays:
Pseudomonas aeruginosa [1] = experiment: Antimicrobial activity against Pseudomonas aeruginosa at 4 ug/ml after 24 hrs by agar diffusion technique; format: functional; settings: read-out: DIZ
Summary of the method: (§1)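 Strains came from a university microbiology department. Inocula were 10⁶ CFU/mL. Mueller-Hinton agar was seeded with culture, poured 3–4 mm thick, and 10 mm cups were bored. Compounds were dissolved in DMF (10 mg/mL stock), diluted, and the solution was placed in the cups. Plates were incubated at 37 °C overnight. Inhibition zone diameter (mm) was read at 24 h.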

Pseudomonas aeruginosa [2] = experiment: Antimicrobial activity against Pseudomonas aeruginosa at 16 ug/ml after 24 hrs by agar diffusion technique; format: functional; settings: read-out: DIZ; summary of the method: as §1
Pseudomonas aeruginosa [3] = experiment: Antimicrobial activity against Pseudomonas aeruginosa at 64 ug/ml after 24 hrs by agar diffusion technique; format: functional; settings: read-out: DIZ; summary of the method: as §1
Pseudomonas aeruginosa [4] = experiment: Antimicrobial activity against Pseudomonas aeruginosa at 128 ug/ml after 24 hrs by agar diffusion technique; format: functional; settings: read-out: DIZ; summary of the method: as §1
Pseudomonas aeruginosa [5] = experiment: Antimicrobial activity against Pseudomonas aeruginosa at 512 ug/ml after 24 hrs by agar diffusion technique; format: functional; settings: read-out: DIZ; summary of the method: as §1
Escherichia coli [6] = experiment: Antimicrobial activity against Escherichia coli at 4 ug/ml after 24 hrs by agar diffusion technique; format: functional; settings: read-out: DIZ; summary of the method: as §1
Escherichia coli [7] = experiment: Antimicrobial activity against Escherichia coli at 16 ug/ml after 24 hrs by agar diffusion technique; format: functional; settings: read-out: DIZ; summary of the method: as §1
Escherichia coli [8] = experiment: Antimicrobial activity against Escherichia coli at 64 ug/ml after 24 hrs by agar diffusion technique; format: functional; settings: read-out: DIZ; summary of the method: as §1
Escherichia coli [9] = experiment: Antimicrobial activity against Escherichia coli at 128 ug/ml after 24 hrs by agar diffusion technique; format: functional; settings: read-out: DIZ; summary of the method: as §1
Escherichia coli [10] = experiment: Antimicrobial activity against Escherichia coli at 512 ug/ml after 24 hrs by agar diffusion technique; format: functional; settings: read-out: DIZ; summary of the method: as §1
Klebsiella pneumoniae [11] = experiment: Antimicrobial activity against Klebsiella pneumoniae at 4 ug/ml after 24 hrs by agar diffusion technique; format: functional; settings: read-out: DIZ; summary of the method: as §1
Klebsiella pneumoniae [12] = experiment: Antimicrobial activity against Klebsiella pneumoniae at 16 ug/ml after 24 hrs by agar diffusion technique; format: functional; settings: read-out: DIZ; summary of the method: as §1
Klebsiella pneumoniae [13] = experiment: Antimicrobial activity against Klebsiella pneumoniae at 64 ug/ml after 24 hrs by agar diffusion technique; format: functional; settings: read-out: DIZ; summary of the method: as §1
Klebsiella pneumoniae [14] = experiment: Antimicrobial activity against Klebsiella pneumoniae at 128 ug/ml after 24 hrs by agar diffusion technique; format: functional; settings: read-out: DIZ; summary of the method: as §1
Klebsiella pneumoniae [15] = experiment: Antimicrobial activity against Klebsiella pneumoniae at 512 ug/ml after 24 hrs by agar diffusion technique; format: functional; settings: read-out: DIZ; summary of the method: as §1
Staphylococcus aureus [16] = experiment: Antimicrobial activity against Staphylococcus aureus at 4 ug/ml after 24 hrs by agar diffusion technique; format: functional; settings: read-out: DIZ; summary of the method: as §1
Staphylococcus aureus [17] = experiment: Antimicrobial activity against Staphylococcus aureus at 16 ug/ml after 24 hrs by agar diffusion technique; format: functional; settings: read-out: DIZ; summary of the method: as §1
Staphylococcus aureus [18] = experiment: Antimicrobial activity against Staphylococcus aureus at 64 ug/ml after 24 hrs by agar diffusion technique; format: functional; settings: read-out: DIZ; summary of the method: as §1
Staphylococcus aureus [19] = experiment: Antimicrobial activity against Staphylococcus aureus at 128 ug/ml after 24 hrs by agar diffusion technique; format: functional; settings: read-out: DIZ; summary of the method: as §1
Staphylococcus aureus [20] = experiment: Antimicrobial activity against Staphylococcus aureus at 512 ug/ml after 24 hrs by agar diffusion technique; format: functional; settings: read-out: DIZ; summary of the method: as §1
Pseudomonas aeruginosa [21] = experiment: Antimicrobial activity against Pseudomonas aeruginosa after 24 hrs by agar diffusion technique; format: functional; settings: for MIC: Pseudomonas aeruginosa, 24 h
Summary of the method: (§2)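 Agar cup diffusion on Mueller-Hinton agar seeded from 10⁶ CFU/mL suspensions, with 10 mm cups in a 3–4 mm layer. Compounds were in DMF (10 mg/mL stock) at several concentrations. Plates were incubated at 37 °C and zones measured after 24 h. MIC was taken as the intercept of the plot of log concentration against inhibition zone diameter.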

Escherichia coli [22] = experiment: Antimicrobial activity against Escherichia coli after 24 hrs by agar diffusion technique; format: functional; settings: for MIC: Escherichia coli, 24 h; summary of the method: as §2
Klebsiella pneumoniae [23] = experiment: Antimicrobial activity against Klebsiella pneumoniae after 24 hrs by agar diffusion technique; format: functional; settings: for MIC: Klebsiella pneumoniae, 24 h; summary of the method: as §2
Staphylococcus aureus [24] = experiment: Antimicrobial activity against Staphylococcus aureus after 24 hrs by agar diffusion technique; format: functional; settings: for MIC: Staphylococcus aureus, 24 h; summary of the method: as §2
[25] = Octanol-phosphate buffer partition coefficient, log D at pH 7.4 by spectrophotometry; format: physicochemical
Summary of the method: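 Shake-flask method. A 0.2 mg/mL stock was diluted into pH 7.4 phosphate buffer and mixed with an equal volume of n-octanol, phases mutually presaturated and protected from light. Samples were vortexed 3 min, then shaken 5 h at 25 °C. Both phases were assayed by UV at 270–280 nm. D is the molar concentration ratio, octanol to aqueous.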

Structure (SMILES)	zone of inhibition at 4 µg/mL (Pseudomonas aeruginosa [1])	zone of inhibition at 16 µg/mL (Pseudomonas aeruginosa [2])	zone of inhibition at 64 µg/mL (Pseudomonas aeruginosa [3])	zone of inhibition at 128 µg/mL (Pseudomonas aeruginosa [4])	zone of inhibition at 512 µg/mL (Pseudomonas aeruginosa [5])	zone of inhibition at 4 µg/mL (Escherichia coli [6])	zone of inhibition at 16 µg/mL (Escherichia coli [7])	zone of inhibition at 64 µg/mL (Escherichia coli [8])	zone of inhibition at 128 µg/mL (Escherichia coli [9])	zone of inhibition at 512 µg/mL (Escherichia coli [10])	zone of inhibition at 4 µg/mL (Klebsiella pneumoniae [11])	zone of inhibition at 16 µg/mL (Klebsiella pneumoniae [12])	zone of inhibition at 64 µg/mL (Klebsiella pneumoniae [13])	zone of inhibition at 128 µg/mL (Klebsiella pneumoniae [14])	zone of inhibition at 512 µg/mL (Klebsiella pneumoniae [15])	logMIC (Pseudomonas aeruginosa [21])	MIC (Pseudomonas aeruginosa [21])	logMIC (Escherichia coli [22])	MIC (Escherichia coli [22])	logMIC (Klebsiella pneumoniae [23])	also measured
CCn1cc(C(=O)O)c(=O)c2cc(F)c(N3CCN(CN4CCOCC4)CC3)cc21	0 mm	0 mm	3 mm	3 mm	15 mm	0 mm	0 mm	0 mm	0 mm	30 mm	0 mm	0 mm	0 mm	0 mm	20 mm	1.2	16 µg/mL (≈ 38.2 µM)	2.11	128 µg/mL (≈ 306 µM)	2.11	zone of inhibition at 4 µg/mL (Staphylococcus aureus [16]): 5 mm; zone of inhibition at 16 µg/mL (Staphylococcus aureus [17]): 7 mm; zone of inhibition at 64 µg/mL (Staphylococcus aureus [18]): 7 mm; zone of inhibition at 128 µg/mL (Staphylococcus aureus [19]): 8 mm; zone of inhibition at 512 µg/mL (Staphylococcus aureus [20]): 10 mm; MIC (Klebsiella pneumoniae [23]): 128 µg/mL (≈ 306 µM); logMIC (Staphylococcus aureus [24]): 0; MIC (Staphylococcus aureus [24]): < 1 µg/mL; logD [25]: -0.043
CCn1cc(C(=O)O)c(=O)c2cc(F)c(N3CCN(c4nnc(-c5ccccc5)c(-c5ccccc5)n4)CC3)cc21	0 mm	0 mm	0 mm	0 mm	0 mm	0 mm	0 mm	0 mm	0 mm	0 mm	0 mm	0 mm	0 mm	0 mm	0 mm	2.71	> 512 µg/mL	2.71	> 512 µg/mL	2.71	MIC (Klebsiella pneumoniae [23]): > 512 µg/mL; logMIC (Staphylococcus aureus [24]): 1.81; MIC (Staphylococcus aureus [24]): 64 µg/mL (≈ 116 µM); logD [25]: -0.072
CCn1cc(C(=O)O)c(=O)c2cc(F)c(N3CCN(Cn4cnc5ccccc54)CC3)cc21	0 mm	0 mm	0 mm	0 mm	15 mm	0 mm	3 mm	6 mm	7 mm	10 mm	0 mm	0 mm	3 mm	8 mm	20 mm	2.11	128 µg/mL (≈ 285 µM)	0.6	4 µg/mL (≈ 8.9 µM)	1.15	zone of inhibition at 4 µg/mL (Staphylococcus aureus [16]): 0 mm; zone of inhibition at 16 µg/mL (Staphylococcus aureus [17]): 0 mm; zone of inhibition at 64 µg/mL (Staphylococcus aureus [18]): 0 mm; zone of inhibition at 128 µg/mL (Staphylococcus aureus [19]): 0 mm; zone of inhibition at 512 µg/mL (Staphylococcus aureus [20]): 3 mm; MIC (Klebsiella pneumoniae [23]): 14 µg/mL (≈ 31.1 µM); logMIC (Staphylococcus aureus [24]): 2.11; MIC (Staphylococcus aureus [24]): 128 µg/mL (≈ 285 µM); logD [25]: -0.043
CCn1cc(C(=O)O)c(=O)c2cc(F)c(N3CCN(CN4C(=O)c5ccccc5C4=O)CC3)cc21	0 mm	0 mm	0 mm	10 mm	12 mm	0 mm	0 mm	0 mm	0 mm	9 mm	0 mm	0 mm	4 mm	8 mm	10 mm	1.81	64 µg/mL (≈ 134 µM)	2.11	128 µg/mL (≈ 268 µM)	0.95	zone of inhibition at 4 µg/mL (Staphylococcus aureus [16]): 0 mm; zone of inhibition at 16 µg/mL (Staphylococcus aureus [17]): 0 mm; zone of inhibition at 64 µg/mL (Staphylococcus aureus [18]): 0 mm; zone of inhibition at 128 µg/mL (Staphylococcus aureus [19]): 0 mm; zone of inhibition at 512 µg/mL (Staphylococcus aureus [20]): 0 mm; MIC (Klebsiella pneumoniae [23]): 9 µg/mL (≈ 18.8 µM); logMIC (Staphylococcus aureus [24]): 2.71; MIC (Staphylococcus aureus [24]): > 512 µg/mL
